Source: PubChem
Rows were chosen to be rich in hits. Some 5.5% of all compounds tested hit in one or more screens of this group.
BB579 growth dn = chemicals that inhibit yeast BB579 growth in restrictive medium (lifespan-shortening candidates) | S. cerevisiae BB579 growth, OD615, 48 h | inhibition, % at 10 µM | hit rate 0.51% among 140,000;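 active means inhibition above a set limit, 3 SD over the mean compound inhibition, cut at about 44% in these data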
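test system = yeast BB579 (DeaD) | buffer or medium = restrictive CSMM-D medium | doses = single compound dose of 10 µM, 0.25% DMSO final | times = 4 h preincubation and 48 h exposure at 30 °C | technique = culture absorbance at 615 nm | benchmarks = amphotericin B 10 µg/mL, positive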
WT yeast gro inh = growth inhibition of WT yeast, mitochondrial fusion screen. mitochondrial fusion phenotypic screen, WT strain. inhibition, % at 10 µM. hit rate 2.1% among 190,000. AID 1362; in the data active means inhibition above about 58%; tested in S. cerevisiae
Cl transport mod = KCC2 (human) Cl- transport modulation. Q9H2X9. KCC2 cells, thallium flux FluoZin-2 fluorescence. B-score of Tl+ flux slope (higher = more flux/activation; lower = inhibition) at 10 µM. hit rate 2.2% among 190,000. AID 1456;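 active means thallium flux slope and its plate-corrected score both differing from the plate sample mean at a set confidence after two filtering rounds, in either direction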;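 further: slope of fluorescence scaled to starting intensity during 10 to 20 s after thallium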
Target sequence (Q9H2X9 whole entry, looked up): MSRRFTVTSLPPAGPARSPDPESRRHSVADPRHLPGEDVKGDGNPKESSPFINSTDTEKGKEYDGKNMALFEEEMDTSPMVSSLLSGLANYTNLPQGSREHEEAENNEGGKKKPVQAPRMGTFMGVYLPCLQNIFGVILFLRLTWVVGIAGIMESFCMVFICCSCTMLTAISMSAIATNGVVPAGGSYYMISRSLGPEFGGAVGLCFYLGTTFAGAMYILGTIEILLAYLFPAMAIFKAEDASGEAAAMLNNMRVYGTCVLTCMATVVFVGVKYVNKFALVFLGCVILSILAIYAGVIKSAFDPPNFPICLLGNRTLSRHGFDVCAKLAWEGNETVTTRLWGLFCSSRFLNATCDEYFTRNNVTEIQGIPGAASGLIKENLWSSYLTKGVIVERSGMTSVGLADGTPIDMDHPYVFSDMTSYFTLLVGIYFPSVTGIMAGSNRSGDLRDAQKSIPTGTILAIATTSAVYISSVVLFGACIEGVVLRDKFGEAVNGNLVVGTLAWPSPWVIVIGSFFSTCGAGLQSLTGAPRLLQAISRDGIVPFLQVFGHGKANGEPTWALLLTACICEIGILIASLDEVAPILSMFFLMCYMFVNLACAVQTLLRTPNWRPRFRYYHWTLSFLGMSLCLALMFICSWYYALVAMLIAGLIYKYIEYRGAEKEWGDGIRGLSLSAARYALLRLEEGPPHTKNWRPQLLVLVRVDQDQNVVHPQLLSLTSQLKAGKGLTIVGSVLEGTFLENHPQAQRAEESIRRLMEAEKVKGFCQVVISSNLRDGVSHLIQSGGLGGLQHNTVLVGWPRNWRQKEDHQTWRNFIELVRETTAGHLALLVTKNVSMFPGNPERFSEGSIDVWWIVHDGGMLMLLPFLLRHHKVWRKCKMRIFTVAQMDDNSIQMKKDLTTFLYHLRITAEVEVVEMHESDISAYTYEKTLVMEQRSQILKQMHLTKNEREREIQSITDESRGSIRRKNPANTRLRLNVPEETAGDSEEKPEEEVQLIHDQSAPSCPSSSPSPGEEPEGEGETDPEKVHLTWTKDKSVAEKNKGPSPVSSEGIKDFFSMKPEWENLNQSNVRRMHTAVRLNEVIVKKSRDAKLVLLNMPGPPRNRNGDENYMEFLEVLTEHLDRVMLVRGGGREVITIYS
Yeast lifespan up = yeast lifespan extension | AID 775 | S. cerevisiae growth with nicotinamide, OD615; deaD strain in restrictive glucose medium | inhibition of the nicotinamide effect, % at 10 µM | hit rate 0.68% among 130,000;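 active means inhibition above a set limit, placed 3 SD over the median of all compounds, cut at about 26% in these data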;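 further: 0% = nicotinamide-treated wells and 100% = cells grown without nicotinamide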
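Buffer or medium: CSMM-D glucose medium, restrictive; test system: modified budding yeast, DeaD strain; compound: single dose 10 µM compound, 0.25% DMSO; schedule: culture preincubation 4 h, compound exposure 48 h, both 30 °C; detection: optical density (absorbance) at 615 nm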
RAM network inh = inhibitors of the yeast RAM network | hit rate 1.8% among 190,000 | inhibition, % at 50 µM | S. cerevisiae dse1pr::URA3 reporter, 5-FOA growth OD615, 2 d; analog-sensitive cbk1-as2 kinase mutant strain;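 active means inhibition above a set limit, 3 SD over mean compound inhibition, cut at about 8.4% in these data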;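 further: 0% = DMSO-only wells with no growth and 100% = 10 µM 1-NA-PP1 full growth; inhibition rescues growth on 5-FOA so higher OD means more RAM inhibition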
* marks the source's active call; other numbers are inactive results; nt = no result given.

SMILES	BB579 growth dn	WT yeast gro inh	Cl transport mod	Yeast lifespan up	RAM network inh
Cc1ccccc1OCC(=O)Nc1ccccc1N1CCC(C)CC1	nt	65*	0.35	nt	0
Cc1ccc(C(=O)N2CCCC2)cc1S(=O)(=O)Nc1cccc(C)c1C	nt	-1	-0.97	nt	-2
S=c1[nH]nc(Cc2cccs2)n1-c1ccccc1	-31	1	0.41	-27	1
c1ccc2[nH]c(CN3CCN(c4ncnc5c4oc4ccccc45)CC3)nc2c1	-43	20	0.15	-15	0
COc1ccc(CN=C2NC(=O)CC(C(=O)Nc3ccc(Cl)cc3)S2)cc1 (configuration not stated)	-3	5	-0.12	-4	9.2*
COc1ccccc1-c1noc(CCC(=O)Nc2ccccc2Cl)n1	-13	-5	-2.2	-8	1
CCCN(CCC)S(=O)(=O)c1ccc(C(=O)Nc2nnc(-c3cccc(OC)c3)o2)cc1	-8	-1	15*	-1	2
Cc1ccc(C(=O)COc2ccccc2N2C(=O)c3ccccc3C2=O)cc1	-20	0	-0.12	1	8.8*
CCOC(CCn1c(SCc2cccc([N+](=O)[O-])c2)nc2ccccc2c1=O)OCC	-61	5	-1.7	12	11*
CSc1nc2c(c(=O)[nH]c(=O)n2C)n1C/C=C(\C)Cl	10	-7	0.66	-9	0
CCC(=O)NC1(C(F)(F)F)C(=O)Nc2c1c(=O)[nH]c(=O)n2CC(C)C (configuration not stated)	nt	nt	0.57	nt	nt
CCOC1(OCC)C(c2ccc(Cl)cc2)C(C#N)(C#N)C1(OCC)OCC (configuration not stated)	-17	65*	0.008	-4	7
Fc1ccc(Sc2ccccc2CNC2=NCCN2)cc1	-18	79*	nt	10	1
CCN(C(=O)COC(=O)c1ccc(S(=O)(=O)N2CCCc3ccccc32)cc1)C1CCS(=O)(=O)C1 (configuration not stated)	nt	14	-0.11	nt	6
CCOC(=O)c1c(-c2ccc(OC)cc2)csc1NC(=O)CSc1nnc(C)c(=O)[nH]1	nt	-21	-0.11	nt	5
CC(C)C1=NN(C(=O)c2ccccc2)C(O)(C(C)(C)C)C1 (configuration not stated)	-6	1	1.2	-6	0
COc1cccc(-n2nnnc2S(C)(=O)=O)c1	74*	62	nt	18	-1
CCCc1cc(=O)[nH]c(SCCCCN2C(=O)c3ccccc3C2=O)n1	nt	-8	-1	nt	4
O=C(C1CCC(=O)N1C1CCCCC1)N1CCN(c2ccc(F)cc2)CC1 (configuration not stated)	18	nt	0.39	-3	0
CC(C)CCNC(=O)CN(Cc1ccc2c(c1)OCO2)C(=O)CCC(=O)Nc1ccccn1	-16	-19	0.95	-16	0
O=[N+]([O-])c1ccc(N2CCN(C(=S)NCc3ccc(Cl)cc3)CC2)cc1	nt	36	-1	nt	9.3*
COc1ccc(OC)c(C2C(C(C)=O)=C(O)C(=O)N2Cc2cccnc2)c1 (configuration not stated)	-27	2	-0.34	82*	2
COc1cc(C(=O)OC2CC3CCC2(C)C3(C)C)ccc1OC(C)=O (configuration not stated)	nt	73*	0.66	nt	4
COc1ccc(C(C)=O)cc1COc1ccccc1[N+](=O)[O-]	nt	3	-0.27	nt	5
CN(c1ccccc1)c1nc2ccsc2c(=O)s1	-31	11	-1.7	88*	2
SMILES	BB579 growth dn	WT yeast gro inh	Cl transport mod	Yeast lifespan up	RAM network inh
COc1ccc(C2CC(c3ccccc3OC(C)=O)=NN2C(C)=O)cc1 (configuration not stated)	nt	nt	-0.42	nt	nt
Cc1ccc(CNC(=O)CSc2c3c(nc4ccc(Cl)cc24)CCCC3)o1	-32	-1	4.8*	-2	4
COc1ccc(-n2c(SCCC#N)nnc2-c2cc(Cl)ccc2OC)cc1Cl	-39	-12	nt	-4	6
O=C(C/C=N/OCc1c(Cl)cccc1Cl)c1cnc(-c2ccccc2)s1	-46	17	0.02	-5	5
COc1ccc(-c2noc(-c3cccc(Cl)c3)n2)cc1OC	-73	12	1.6	-1	9.1*
CCCCOC(=O)n1c(=O)oc2cc(S(=O)(=O)N3CCCCC3)ccc21	-46	-20	-0.21	68*	1
O=C(Nc1ccc(OCC(F)(F)C(F)F)c(C(F)(F)F)c1)c1ccccc1O	-25	75*	-0.27	-6	1
O=C(COc1ncnc2ccccc12)c1ccc(Cl)cc1	nt	-3	0.12	nt	1
CCOC(=O)Cc1csc(NC(=S)NC(=O)C(C)(C)C)n1	-29	5	15*	-6	0
Cc1ccc(/C=N\Nc2cn[nH]c(=O)c2Cl)cc1	-46	10	nt	-9	2
S=C(NCc1ccccc1)N1CCN(c2cccc(Cl)c2)CC1	nt	70*	0.83	nt	8.5*
O=C(COC(=O)c1ccccc1Nc1ccccc1)c1ccccc1	-6	41	-0.6	-12	9.8*
CCOC(=O)c1c(NC(=O)OC)sc(C(=O)N(C)C)c1C	-36	71*	1.6	-13	-1
Cc1ccccc1C(C(=O)NC1CCCCC1)N(C(=O)CNC(=O)c1ccco1)c1cccnc1 (configuration not stated)	nt	-6	nt	nt	4
C/C(=N\Nc1cccc(Cl)c1)c1ccc(-n2ccnc2)cc1	-46	66*	0.67	-9	-1
COc1ccccc1C(=O)n1nc(-c2ccccc2)nc1NCc1ccco1	-70	83*	-1.5	-12	7
COc1ccccc1NC(=O)C1=C(C)NC2=C(C(=O)CC(c3ccc(OC)c(OC)c3)C2)C1c1coc2ccccc2c1=O (configuration not stated)	-60	20	-1.6	5	9.8*
COc1ccc(Nc2sc(C(=O)Nc3cccc(Cl)c3)c(N)c2C(=O)Nc2ccccc2OC)cc1	-23	12	-0.73	1	9.7*
O=C(NCCCN1CCCC1)c1ccc2c(Cl)c3c(nc2c1)CCCC3	nt	3	-1.3	nt	0
Cc1nn(C(C)C(=O)NCC2CCCO2)c(C)c1[N+](=O)[O-] (configuration not stated)	nt	-29	0.76	nt	1
O=C(CSc1nc2cc([N+](=O)[O-])ccc2n1-c1ccc(F)cc1)NC1CCS(=O)(=O)C1 (configuration not stated)	-1	-1	1	-6	4
Cc1ccc(NC(=O)COC(=O)c2cc(C)nc3ccccc23)c([N+](=O)[O-])c1	-24	-2	-0.45	-1	1
CCc1cccc(CC)c1NC(=O)COC(=O)c1ccc(F)c(S(=O)(=O)N(CC)CC)c1	-23	-7	-0.87	-1	4
COc1cccc(N2CCN(CC(=O)Nc3nc4c(s3)CC(C)CC4)CC2)c1 (configuration not stated)	-53	16	nt	-10	0
CCCCCc1nc2sc3c(c2c(=O)n1NC(=O)c1ccc([N+](=O)[O-])cc1)CC(C)(C)OC3	-17	80*	-0.037	-1	3
CCOC(=O)C1CCN(CC(=O)N(CC(C)C)c2c(N)n(CC(C)C)c(=O)[nH]c2=O)CC1	nt	10	0.15	nt	1
